The test system of experiment [1] is Mus musculus. Description: Inhibition of apomorphine-induced climbing in mice after intraperitoneal administration. In kind it is functional. Conditions: ip. The essentials: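 Male Swiss–Webster mice (25–35 g), ten per dose, were acclimated 30 min in cylindrical cages and then dosed ip. One hour later they received apomorphine 3 mg/kg sc. Climbing was scored in 30-s tests every 5 min for 30 min, starting 15 min after apomorphine. ED50 from at least three doses by nonlinear regression.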

The subject of experiment [2] is Rattus norvegicus. Briefly: Compound was tested for serum prolactin assay method in rats at 100 mg/kg dose after peroral administration. Type of experiment: functional. Conditions: route oral. A digest of the protocol:
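Seven-week-old male Sprague–Dawley rats, five per group, were dosed orally and killed by decapitation 1 h later. Serum prolactin from trunk blood was measured by radioimmunoassay with [125I]-PRL and expressed as % of control (mean ± SEM).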

Experiment [3] is described as follows: Displacement of [3H]flunitrazepam from rat brain GABA-A benzodiazepine receptor. In general terms: In a radioligand displacement assay an active substance lowers the binding of a labelled ligand.
Experiment [4] is described as follows: Inhibition of sidman avoidance in squirrel monkeys after peroral administration. Type of experiment: functional. Conditions: po. A digest of the protocol: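 Mature squirrel monkeys, trained on a modified Sidman avoidance lever schedule, were dosed orally and tested in 6-h sessions. Inhibition was expressed as % of each animal's own nondrug responding. At least three doses were given to four animals, with sessions at least 1 week apart. ED50 from nonlinear regression.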

Another experiment has as its target T1, Adenosine receptor A1 (Rattus norvegicus, UniProt P25099).
T1 sequence (P25099 whole entry): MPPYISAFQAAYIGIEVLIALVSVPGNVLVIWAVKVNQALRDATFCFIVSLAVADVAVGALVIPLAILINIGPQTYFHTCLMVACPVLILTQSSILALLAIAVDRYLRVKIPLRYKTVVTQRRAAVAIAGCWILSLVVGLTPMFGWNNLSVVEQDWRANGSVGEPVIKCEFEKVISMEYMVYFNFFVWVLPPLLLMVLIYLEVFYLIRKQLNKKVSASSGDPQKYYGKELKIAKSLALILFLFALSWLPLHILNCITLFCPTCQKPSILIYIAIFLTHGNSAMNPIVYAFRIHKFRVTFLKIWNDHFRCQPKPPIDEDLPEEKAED
Description: Binding affinity towards adenosine A1 receptor using [3H]- CHA. The essentials:
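Adenosine A1 binding in membranes of rat whole brain minus brain stem and cerebellum (male Long-Evans, 150–250 g), using [3H]-CHA at 1.0 nM final. Theophylline at 1 mM final was the reference. IC50 from four or five concentrations by nonlinear fit.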

The species named for experiment [5] is Mus musculus. Description: Ability to inhibit locomotor activity using ataxia test. In kind it is functional. Conditions: read-out: MED. The essentials: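 Male Swiss–Webster mice (20–30 g, unfasted), nine per dose in groups of three, dosed ip in 0.2% methocel (dose as parent compound) 1 h before testing. Ataxia was scored first on an inverted screen over 60 s as % of mice falling. […] ED50 from at least three doses.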

For experiment [6], the system named is Rattus norvegicus. Description: Compound was tested for its affect on the accumulation of the dopamine metabolite homovanillic acid (HAV) in the rat striatum at 25 mg/kg dose after peroral administration. In kind it is functional. The conditions noted are these: route oral. The essentials:
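Male Long–Evans rats were dosed orally and decapitated 2 h later. Striatal HVA was isolated on Sephadex G-10 and measured spectrofluorometrically, expressed as % control ± SEM.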

The nature of experiment [7]: Extrapyramidal side effect test in cebus monkey. In kind it is functional. Conditions: read-out: MED. The essentials: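 Groups of three to six were then dosed by gavage and observed hourly for 6–8 h for dystonia or dyskinesia. Any unequivocal sign counted as a positive response. Minimal effective dose was determined in at least three animals.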
For experiment [8], the species on record is Rattus norvegicus. Briefly: Compound was tested for adenylate cyclase activity in rat corpus striatum. In kind it is functional. The essentials:
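Rat corpus striatum homogenates from male Long–Evans rats (200–300 g) were incubated with dopamine held at 20 μM while test compound concentration was varied. Cyclic AMP formed was measured by radioimmunoassay, with assays run in triplicate.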

The target in experiment [9] is T2, Adrenergic receptor alpha-2 (Rattus norvegicus, UniProt P22086+P19328+P22909).
T2 sequence (P22086 whole entry): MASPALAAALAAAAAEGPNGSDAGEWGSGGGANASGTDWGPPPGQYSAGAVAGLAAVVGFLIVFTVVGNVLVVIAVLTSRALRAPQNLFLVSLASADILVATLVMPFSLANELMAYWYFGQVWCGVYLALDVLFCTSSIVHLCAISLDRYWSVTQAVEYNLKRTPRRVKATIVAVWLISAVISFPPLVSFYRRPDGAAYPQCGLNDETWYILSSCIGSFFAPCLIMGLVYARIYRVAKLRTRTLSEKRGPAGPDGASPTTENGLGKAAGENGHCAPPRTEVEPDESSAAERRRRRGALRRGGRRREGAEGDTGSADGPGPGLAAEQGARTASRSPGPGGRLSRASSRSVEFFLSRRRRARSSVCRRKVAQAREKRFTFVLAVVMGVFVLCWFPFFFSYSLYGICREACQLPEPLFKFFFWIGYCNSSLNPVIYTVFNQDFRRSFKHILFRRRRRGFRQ
T2 sequence (P19328 whole entry): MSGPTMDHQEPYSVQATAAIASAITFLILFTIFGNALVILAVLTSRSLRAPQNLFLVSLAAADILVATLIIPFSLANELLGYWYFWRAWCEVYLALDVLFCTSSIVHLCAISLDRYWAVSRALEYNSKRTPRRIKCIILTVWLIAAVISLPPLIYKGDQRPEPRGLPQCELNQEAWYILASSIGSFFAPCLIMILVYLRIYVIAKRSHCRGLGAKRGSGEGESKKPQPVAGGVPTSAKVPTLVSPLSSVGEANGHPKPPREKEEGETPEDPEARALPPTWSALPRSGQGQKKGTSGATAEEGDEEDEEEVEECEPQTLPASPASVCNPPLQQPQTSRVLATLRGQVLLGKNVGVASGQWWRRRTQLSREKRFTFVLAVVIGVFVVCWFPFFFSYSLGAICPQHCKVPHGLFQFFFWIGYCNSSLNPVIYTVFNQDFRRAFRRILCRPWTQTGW
T2 sequence (P22909 whole entry): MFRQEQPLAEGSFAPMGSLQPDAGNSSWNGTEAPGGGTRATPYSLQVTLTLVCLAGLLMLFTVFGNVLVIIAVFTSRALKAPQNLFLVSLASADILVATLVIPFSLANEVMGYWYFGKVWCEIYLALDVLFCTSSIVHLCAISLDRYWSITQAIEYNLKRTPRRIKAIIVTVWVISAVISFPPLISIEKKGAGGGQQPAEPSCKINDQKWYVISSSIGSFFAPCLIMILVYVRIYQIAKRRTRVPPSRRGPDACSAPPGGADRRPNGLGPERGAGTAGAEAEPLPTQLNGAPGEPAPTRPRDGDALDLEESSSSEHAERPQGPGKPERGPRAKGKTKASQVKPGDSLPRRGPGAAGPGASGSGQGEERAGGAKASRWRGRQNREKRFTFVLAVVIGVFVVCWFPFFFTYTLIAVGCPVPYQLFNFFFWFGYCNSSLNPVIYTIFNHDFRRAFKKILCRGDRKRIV
Description: Binding affinity against alpha-2 adrenergic receptor in rat brain using [3H]- clonidine.

A further experiment concerns the target Dopamine receptor. Briefly: Binding affinity for dopamine receptor in rat striatal membrane using [3H]haloperidol as radioligand. In kind it is cell membranes, Striatum. The essentials: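 Nonspecific binding defined with (+)-butaclamol at 0.1 μM final. IC50 fitted by nonlinear curve fit from four or five concentrations in triplicate.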
Experiment [10] addresses GABA-A receptor; anion channel. Description: Displacement of [3H]GABA from rat brain Gamma-aminobutyric acid receptor. The essentials:
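GABA binding in membranes of rat whole brain minus cerebellum and brain stem (male Long-Evans, 150–250 g), using [3H]-GABA at 25 nM final. GABA at 1 mM final was the reference. IC50 from four or five concentrations by nonlinear curve fitting.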

Some results are limits rather than exact numbers.

`CCN(CC)CC(=O)Nc1c(C(=O)c2ccccc2F)c(C)nn1C`: the values for the median effective dose (ED50) (with Mus musculus [1]; in [4]) were more than 100 mg/kg and 15.6 mg/kg, respectively. The Control in the experiment on Rattus norvegicus [2] was 21.8%; with Rattus norvegicus [6] it was 114.9%. The IC50 (in experiment [3]; at Adenosine receptor A1; in the experiment filed under Rattus norvegicus [8]) was more than 10 µM throughout. The minimal effective dose in the experiment filed under Mus musculus [5] is 30 mg/kg; in experiment [7], more than 100 mg/kg.

As to `Cc1nn(C)c(NC(=O)CNCCCN2CCCCC2C)c1C(=O)c1ccccc1F` (stereo unspecified), the ED50 (commonly the dose at which the effect has come halfway, by size or by number of responders) in the experiment on Mus musculus [1] was more than 100 mg/kg; in [4], 12.7 mg/kg. Moreover, the Control is listed as 51% in the experiment with Rattus norvegicus [2] and 95.8% with Rattus norvegicus [6]. Further, the IC50 (in [3]; in experiment [9]; on Dopamine receptor; in experiment [10]; in the experiment listed under Rattus norvegicus [8]) was more than 10 µM in each case. The minimal effective dose in the experiment filed under Mus musculus [5] is 30 mg/kg; in experiment [7] it was more than 200 mg/kg.

As to `Cc1nn(C)c(N)c1C(=O)c1ccccc1F`, the IC50 (in [3]; on Adenosine receptor A1; in experiment [9]; on Dopamine receptor; in experiment [10]) was more than 10 µM throughout. Further, the minimal effective dose in the experiment filed under Mus musculus [5] was less than 10 mg/kg.
